The test system of experiment [1] is Nucleic Acid. The experiment in a line: Binding affinity to pUC18 DNA assessed as DNA alkylating activity after 5 hrs by thermal cleavage assay. Format: nucleic-acid assay. Conditions: Escherichia coli. The essentials: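 PCR probe from the 749–956 region of pUC18. DNA precipitated and lyophilised, then heated at 90 °C for 30 min in sodium citrate buffer (pH 7.2) to cleave at alkylated adenines. Fragments resolved by electrophoresis.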

Experiment [2] has as its system Leishmania mexicana. The experiment in a line: Antimicrobial activity against promastigotes of Leishmania mexicana assessed as inhibition of cell proliferation after 72 hrs by alamar blue assay. In kind it is functional, organism-based. Summed up:
(§1)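 Promastigotes at 5 × 10^4 cells/well in DME-L medium with 10% heat-inactivated FBS, hemin, xanthine and penicillin-streptomycin. Exposed to 0.03 nM to 64 µM compound for 72 h at 26 °C. Alamar blue added, incubated 15 h, dye reduction read by fluorescence ex 530/em 590 nm.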

In experiment [3] the test system is Leishmania donovani. Kind of experiment: Antimicrobial activity against promastigotes of Leishmania donovani assessed as inhibition of cell proliferation after 72 hrs by alamar blue assay. Format: functional, organism-based. Summed up: as §1
Experiment [4] relates to Plasmodium falciparum. Kind of experiment: Antimicrobial activity against Plasmodium falciparum infected in human erythrocytes assessed as growth inhibition. In kind it is functional, organism-based. The essentials:
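P. falciparum grown in human erythrocytes at 3–5% hematocrit in complete medium. In vitro growth assay at six concentrations, in triplicate, in three independent experiments.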

Experiment [5] has as its system L1210. Kind of experiment: Cytotoxicity against mouse L1210 cells after 3 days by MTT assay. Format: functional, cell-based. Conditions: L1210, 72 h. Summed up:
(§2)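 Murine tumour cells under continuous drug exposure for 3 days. Growth inhibition measured by MTT assay. IC50 is the concentration inhibiting growth by 50%.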
(In general: Tetrazolium dyes change colour on reduction, which living cells bring about.)

Experiment [6] is described as follows: Cytotoxicity against mouse B16F0 cells after 3 days by MTT assay. In kind it is functional, cell-based. Conditions: B16F0, 72 h. The essentials: as §2
Experiment [7] has as its system Trypanosoma brucei. Kind of experiment: Antimicrobial activity against procyclic form of Trypanosoma brucei 427 assessed as inhibition of cell proliferation after 72 hrs by alamar blue assay. Format: functional, organism-based. Conditions: Trypanosoma brucei, 427, 72 h. The essentials: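 T. brucei 427 procyclic forms grown in SDM 79 medium with 0.03 nM to 64 µM compound for 72 h at 26 °C. Proliferation read by Alamar blue reduction after a further 15 h, fluorescence ex 530/em 590 nm.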
Background: Resazurin is reduced to fluorescent resorufin, in cell work by metabolically active cells.

Broadly, the IC50 is the concentration that inhibits the measured activity by half.

For `COc1cc2cc(C(=O)Nc3cc(N)c4ccccc4c3CCCl)[nH]c2c(OC)c1OC` [CENTANAMYCIN], the Activity entry in experiment [1] is “Dose-dependent effect”. Further, the IC50 in experiment [2] stood at 1020 nM; in experiment [3] it was 13 nM; in experiment [4] it was 1.8 nM; in experiment [5], 55 nM; in experiment [6] it was 27 nM; in experiment [7], 1.9 nM.

For `COc1cc2cc(C(=O)N3CC(CCl)c4c3cc(O)c3ccccc43)[nH]c2c(OC)c1OC` (stereo not drawn), the IC50 in experiment [6] was found to be 78 nM.

The values above are taken from ChEMBL document CHEMBL1250434, “A novel achiral seco-cyclopropylpyrido[e]indolone (CPyI) analog of CC-1065 and the duocarmycins: synthesis, DNA interactions, in vivo anticancer and anti-parasitic evaluation” (Bioorg Med Chem, 2010).
